# High-throughput results from PubChem BioAssay.
# CTSL1 counter: Fasciola hepatica cathepsin L1 inhibitors, primary screen, counter-screen for PFM18AAP inhibitor project, biochemical, QFRET, fluorogenic peptide substrate. 300,000 tested, 0.49% active. recombinant F. hepatica cathepsin L1, Z-Leu-Arg-MCA fluorescence. AID 1906, 2009. inhibition, % at 5.96 µM;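 active = inhibition above the mean of all tested compounds plus 3 SD, set per screening campaign, cut at about 17% in these data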
# ARFGAP1 inh: inhibitors of rat ARFGAP1 GAP activity, primary screen, biochemical, fluorescence polarization, GDP tracer. ADP-ribosylation factor GTPase-activating protein 1 (Rattus norvegicus), Q62848. Arfgap1-stimulated ARF1 GTP hydrolysis, GDP FP detection. inhibition, % at 16.5 µM. 360,000 tested, 0.26% active;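 active = inhibition above a per-plate limit, mean inhibition of low control wells plus 3 SD, cut at about 25% in these data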
# Target sequence (Q62848 1-136 limits assumed): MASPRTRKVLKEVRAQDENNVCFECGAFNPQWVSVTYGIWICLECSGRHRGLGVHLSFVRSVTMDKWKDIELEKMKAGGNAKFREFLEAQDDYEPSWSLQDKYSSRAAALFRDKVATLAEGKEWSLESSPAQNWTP
#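 Replicates: Single well per compound | Assay system: Truncated rat Arfgap1 GAP domain | Control set: No-Arfgap1 wells (100%) versus DMSO full-reaction wells (0%) | Times: Enzyme reaction 120 min at 25 °C after 20 min preincubation | Reagent: Human ARF1(Δ1-17)-GTP substrate | Measured by: Tracer-displacement fluorescence polarization with EDTA stop, 620/688 nm | Measure: Percent inhibition of Arfgap1-stimulated GTP hydrolysis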
# GC-A act: GC-A stimulated cGMP production enhancers – HEK293 GC-A cells, cGMP TR-FRET, EC30 ANP, primary screen | Atrial natriuretic peptide receptor 1 (Homo sapiens), P16066 | 0% at EC30 ANP, 100% saturating ANP | activation, % at 10 µM | 370,000 tested, 0.14% active; in the data active = activation above about 40%
# NPR2 activator: human GC-B receptor activators, primary screen, HEK293 GC-B cells, cGMP TR-FRET, EC30 CNP; Atrial natriuretic peptide receptor 2 (Homo sapiens), P20594; 0% at EC30 CNP, 100% saturating CNP; activation, % at 10 µM; 370,000 tested, 0.11% active;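 active = activation at 10 µM reaching about 35% in either raw or pattern-adjusted values, limit read from the data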
# ASAP1 GAP inh: inhibitors of human ASAP1 ArfGAP activity, primary screen, biochemical, fluorescence polarization; 360,000 tested, 0.19% active; ASAP1-stimulated ARF1 GTP hydrolysis, GDP FP detection; inhibition, % at 16.5 µM; Arf-GAP with SH3 domain, ANK repeat and PH domain-containing protein 1 (Homo sapiens), …; AID 624377, 2012; in the data active = inhibition above about 25%
# Target sequence (Q9ULH1 325-724 limits assumed): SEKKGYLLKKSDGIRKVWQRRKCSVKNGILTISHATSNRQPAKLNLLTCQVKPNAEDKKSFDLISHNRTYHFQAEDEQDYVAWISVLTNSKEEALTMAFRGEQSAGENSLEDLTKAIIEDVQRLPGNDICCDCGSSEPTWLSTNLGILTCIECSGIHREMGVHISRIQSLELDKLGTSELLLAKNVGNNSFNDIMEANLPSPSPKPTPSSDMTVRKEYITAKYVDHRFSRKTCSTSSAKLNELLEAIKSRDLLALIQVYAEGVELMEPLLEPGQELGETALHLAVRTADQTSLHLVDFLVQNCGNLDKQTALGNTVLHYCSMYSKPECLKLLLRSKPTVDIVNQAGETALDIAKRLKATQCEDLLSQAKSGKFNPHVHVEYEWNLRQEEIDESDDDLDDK
# core dimer inh: inhibitors of HCV core protein dimerization, primary screen, biochemical, TR-FRET, high-throughput; TR-FRET GST/Flag-core106 dimerization, 1536-well; inhibition, % at 5 µM; 300,000 tested, 0.33% active;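 active = inhibition above the mean of all tested compounds plus 3 SD, set per screening campaign, cut at about 45% in these data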
#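 Test system: GST/Flag-tagged HCV core106 proteins; Medium: KF-containing HEPES buffer, pH 7.45, DTT, CHAPS, BSA; Times: compound-protein-antibody incubation 4 h at 22.5 °C; Detection: TR-FRET 671 and 617 nm emission; Benchmarks: wells lacking GST-core106 and wells with excess unlabelled core106.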
# ASAP1 GAP conf: ASAP1 GAP activity inhibitors, confirmation, biochemical, fluorescence polarization, human, triplicate; AID 624431, 2012; shares compounds with ASAP1 GAP inh; 620 tested, 37% active; inhibition, % at 16.5 µM; ASAP1-stimulated Arf1 GTPase, GDP fluorescence polarization;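 active = mean inhibition over triplicates exceeds the hit threshold derived for the earlier primary screening run, cut at about 25% in these data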
# A number is an active result; – = inactive; · = not tested or not shown. An excerpt weighted towards active compounds, which were near 1.2% of everything screened.
SMILES,CTSL1 counter,ARFGAP1 inh,GC-A act,NPR2 activator,ASAP1 GAP inh,core dimer inh,ASAP1 GAP conf
COc1ccc(-c2ccc(SCC(=O)Nc3cccc(C(C)=O)c3)nn2)cc1OC,–,–,–,–,–,–,·
CCOc1cc2c(C#N)c(N(CC)CC)nc(N)c2c(N)n1,–,–,–,–,33.1,–,–
CCOC(=O)c1ccc(Oc2cn[nH]c2-c2ccc(O)cc2O)cc1,–,–,–,–,27,–,–
Cc1ccc(Cl)cc1Nc1nc(-c2sc(NC(=O)C(C)(C)C)nc2C)cs1,–,–,–,–,25.1,–,–
CCc1c(C)sc(NC(=O)C2CC(c3c(F)cccc3Cl)=NO2)c1C#N (stereo not given),–,–,–,–,–,–,·
N#Cc1ccc(OCCCN2CCC(C(O)(c3ccccc3)c3ccccc3)CC2)cc1,·,–,–,–,25.2,·,–
O=C1CCC([N+](=O)[O-])C(c2cccc3ccccc23)N1 (stereo not given),–,–,–,–,–,–,·
CC1CCCCN1C(=O)CSc1ccc(-c2ccc(F)cc2)nn1 (stereo not given),–,–,–,–,–,–,·
NC(Cc1ccc(C(F)(F)F)cc1)c1csc(Nc2ccc(C(=O)NCc3ccco3)cn2)n1 (stereo not given),·,–,–,–,28,·,–
Cc1ccc(NC(=S)N/N=C/c2ccc(Cl)c([N+](=O)[O-])c2)cc1,–,–,–,–,–,–,·
CCS(=O)(=O)Nc1ccc2c(c1)N(C(C)=O)c1ccccc1CC2,–,–,–,–,–,–,·
CC1(C)C=C2C(=NN(c3ccccc3)C(N)=C2C#N)CO1,109,–,–,–,26,–,–
CCN(CC)CC(O)CCCCCCCCC(=O)OC (stereo not given),–,–,–,–,–,–,·
COc1ccc(OC)c(C2SCCN2S(=O)(=O)c2cccc(C(F)(F)F)c2)c1 (stereo not given),–,–,–,–,25.1,–,–
COc1cc(/C=N/NC(=Nc2ccc(C)cc2)c2nc3ccccc3s2)ccc1O,–,–,–,–,–,–,·
CN1CCN(c2ccc(S(=O)(=O)N3CCCCC3)cc2NC(=O)/C=C/c2ccc(OC(F)F)cc2)CC1,–,–,–,–,24.9,–,–
O=C(Nc1ccc(-c2csc(Nc3ccc(Cl)cc3)n2)cc1)c1cccc(C(F)(F)F)c1,–,–,–,–,–,–,·
CC(C)c1ccc(OCC(=O)Nc2ccc(S(=O)(=O)Nc3ccccn3)cc2)cc1,–,–,–,–,25,–,–
O/N=C/c1ccc2cccc(OCc3ccccc3)c2n1,–,–,–,–,–,–,·
Nc1ccc(O)c2c(=O)cc(-c3ccccc3Cl)oc12,–,–,–,–,28,–,–
CC(=O)c1cc2c(cc1NC(=O)CN1CCOCC1)OCO2,–,–,–,–,–,–,·
O=C(NCc1ccccn1)c1ccc(/C=N/O)nc1,–,–,–,–,–,–,·
CCC(=O)NC(c1cccs1)c1cc([N+](=O)[O-])c2cccnc2c1OC (stereo not given),·,–,–,–,43.1,·,–
O=C(O)COc1ccc(NC(=O)c2ccc3c(c2)C(=O)N(C2CCCCC2)C3=O)cc1,–,–,–,–,–,–,·
Cn1c(=NC(=O)CS(=O)(=O)c2ccccc2)sc2cc(F)ccc21,·,–,–,–,–,·,·
SMILES,CTSL1 counter,ARFGAP1 inh,GC-A act,NPR2 activator,ASAP1 GAP inh,core dimer inh,ASAP1 GAP conf
CN(C)c1ccc(N=Cc2nc(-c3ccccc3)oc2OC(=O)c2ccccc2)cc1,–,–,–,–,–,–,·
O=[N+]([O-])c1ccc(-n2nncc2-c2ccccc2)cc1,–,–,–,–,–,–,·
CC1(c2ccccc2)NC(=O)N(CCN2C(=O)c3ccccc3C2=O)C1=O (stereo not given),–,–,–,–,25,–,–
O=C(O)/C=C/c1ccc([N+](=O)[O-])o1,–,–,–,–,–,–,·
Cc1ccc(NC(=O)c2ccc(NCC3CCCO3)c([N+](=O)[O-])c2)cc1Cl (stereo not given),–,–,–,–,34.4,–,94.6
COc1ccc2c(c1OC)C(=O)OC2CC(=O)c1ccc(O)c(O)c1 (stereo not given),–,–,–,–,144,–,–
O=C(Nc1ccn(CCCN(CCCn2ccc(NC(=O)OCc3ccccc3)nc2=O)CCc2cc3ccccc3[nH]2)c(=O)n1)OCc1ccccc1,·,–,–,–,30,·,–
Cc1ccc(Nc2cc(C)nc(N3CCOCC3)n2)c(C)c1,–,–,–,–,–,–,·
O=C(COC(=O)C12CC3CC(CC(Cl)(C3)C1)C2)N1CCCCC1,·,–,–,–,–,·,·
COc1cc2sc3ccc(C#Cc4ccccn4)cc3c(=O)c2cc1OC,–,–,–,–,31,–,28
COc1cccc(NC=C2C(=O)OC(C)(C)OC2=O)c1,–,–,–,–,–,–,·
COc1cccc(NC(=O)CN(C)C(=O)c2cc(-c3ccc(C)o3)nc3ccccc23)c1,·,–,–,–,–,·,·
Cc1cc(C)c(C)c(S(=O)(=O)N2CCSCC2)c1C,–,–,–,–,25.3,–,–
O=C1NC(=S)S/C1=C\C=C\c1ccc([N+](=O)[O-])o1,·,–,–,–,28.9,·,–
Cc1cc(OCc2nn[nH]n2)c2c(C)c(CC(=O)O)c(=O)oc2c1,–,–,–,–,–,–,·
O=C(CSc1nc2ccsc2c(=O)n1Cc1ccc(C(=O)O)cc1)NCC1CCCO1 (stereo not given),–,–,–,–,–,–,·
CC1N(O)C(c2ccc(Cl)cc2Cl)N(O)C1(C)C (stereo not given),–,–,–,–,25.1,–,–
Cc1ccc(NC(=O)Cn2cnc(C(=O)Nc3ccc(C)c(C)c3)n2)cc1C,·,–,–,–,–,·,·
CN(C)c1ccc(/C=C/c2ccc3c4ccccc4ccc3[n+]2-c2ccccc2)cc1,·,123.3,–,–,86.5,·,95.2
